Calls of active or inactive are those of the source. The rule behind the calls is not given here.
How the values were obtained:
[1] = tested on: NCI-H460; test: Upregulation of HSF1 protein level in human NCI-H460 cells at 10 to 30 uM after 12 hrs by Western blot analysis; type: functional, cell-based
Summary of the method: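 NCI-H460 cells treated 12 h at 10 or 30 μM; HSF1, HSP27 and HSP70 detected by Western blot.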

[2] = biological target: T1, Heat shock factor protein 1 (Homo sapiens) (UniProt Q00613); test: Activation of HSF1 in human L132 cells assessed as increase in HSP70 mRNA expression at 3 uM after 12 hrs by RT-PCR analysis; type: cell-based
T1 sequence (whole entry): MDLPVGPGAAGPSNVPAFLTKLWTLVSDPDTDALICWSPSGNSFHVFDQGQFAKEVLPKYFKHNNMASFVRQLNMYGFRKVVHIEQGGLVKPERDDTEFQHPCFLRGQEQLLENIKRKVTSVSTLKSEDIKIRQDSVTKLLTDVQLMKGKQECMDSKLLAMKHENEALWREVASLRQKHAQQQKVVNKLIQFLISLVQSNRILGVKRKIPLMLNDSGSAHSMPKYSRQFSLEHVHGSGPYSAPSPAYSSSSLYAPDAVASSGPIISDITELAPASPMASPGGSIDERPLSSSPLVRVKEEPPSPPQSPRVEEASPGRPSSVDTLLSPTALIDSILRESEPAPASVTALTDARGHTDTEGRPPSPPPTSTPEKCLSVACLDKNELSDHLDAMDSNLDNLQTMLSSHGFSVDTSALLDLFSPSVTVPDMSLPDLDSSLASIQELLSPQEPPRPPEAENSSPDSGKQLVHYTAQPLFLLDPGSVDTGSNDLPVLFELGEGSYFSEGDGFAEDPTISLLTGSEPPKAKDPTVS
Summary of the method: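 L132 human lung fibroblasts treated 12 h at 3 μM; hsp27 and hsp70 mRNA measured by RT-PCR under the same conditions as immunoblotting. Celastrol 1 μM positive control.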

[3] = biological target: T1, Heat shock factor protein 1 (Homo sapiens); test: Activation of HSF1 in human L132 cells assessed as increase in HSP70 protein levels at 3 uM after 12 hrs by immunoblotting analysis; type: cell-based
Summary of the method: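 L132 cells treated at 3 μM for 12 h, or at various doses for 12 h, or at 3 μM over a time course. Lysates resolved by SDS-PAGE, blotted to nitrocellulose, milk-blocked, primary antibodies 18 h at 4 °C, ECL detection. HSP27, HSP70 and Ser326-phospho-HSF1 bands normalized to loading control; ≥3 independent experiments; celastrol 1 μM positive control.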

[4] = tested on: MEF; test: Cytoprotective activity against paclitaxel-induced caspase3 cleavage in HSF1 deficient MEF at 3 uM pretreated for 1 hr followed by paclitaxel addition measured after 24 hrs by immunoblotting analysis; type: functional, cell-based; conditions: Mus musculus
Summary of the method: (§1)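 HSF1+/+ or HSF1−/− MEFs in DMEM with heat-inactivated 10% FBS, nonessential amino acids, glutamine, HEPES, 37 °C, 5% CO2. 1 h pretreatment at 3 μM, then 0.5 μM paclitaxel or 20 μM cisplatin for 24 h, or 10 Gy 137Cs γ-rays (3.81 Gy/min) for 48 h. Cleaved PARP and caspase-3 immunoblotted; bands normalized to loading control, fold-change vs negative control, ≥3 independent experiments.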

[5] = tested on: MEF; test: Cytoprotective activity against cisplatin-induced caspase3 cleavage in HSF1 deficient MEF at 3 uM pretreated for 1 hr followed by cisplatin addition measured after 24 hrs by immunoblotting analysis; type: functional, cell-based; conditions: Mus musculus; summary of the method: as §1
[6] = tested on: MEF; test: Cytoprotective activity against IR-induced PARP cleavage in HSF1 deficient MEF at 3 uM pretreated for 1 hr followed by 10 Gy irradiation measured after 48 hrs by immunoblotting analysis; type: functional, cell-based; conditions: Mus musculus; summary of the method: as §1
[7] = biological target: T2, Heat shock factor protein 1 (Mus musculus) (UniProt P38532); test: Activation of HSF1 in MEF assessed as protection against paclitaxel-induced caspase3 cleavage at 3 uM pretreated for 1 hr followed by paclitaxel addition measured after 24 hrs by immunoblotting analysis; type: cell-based; summary of the method: as §1
T2 sequence (whole entry): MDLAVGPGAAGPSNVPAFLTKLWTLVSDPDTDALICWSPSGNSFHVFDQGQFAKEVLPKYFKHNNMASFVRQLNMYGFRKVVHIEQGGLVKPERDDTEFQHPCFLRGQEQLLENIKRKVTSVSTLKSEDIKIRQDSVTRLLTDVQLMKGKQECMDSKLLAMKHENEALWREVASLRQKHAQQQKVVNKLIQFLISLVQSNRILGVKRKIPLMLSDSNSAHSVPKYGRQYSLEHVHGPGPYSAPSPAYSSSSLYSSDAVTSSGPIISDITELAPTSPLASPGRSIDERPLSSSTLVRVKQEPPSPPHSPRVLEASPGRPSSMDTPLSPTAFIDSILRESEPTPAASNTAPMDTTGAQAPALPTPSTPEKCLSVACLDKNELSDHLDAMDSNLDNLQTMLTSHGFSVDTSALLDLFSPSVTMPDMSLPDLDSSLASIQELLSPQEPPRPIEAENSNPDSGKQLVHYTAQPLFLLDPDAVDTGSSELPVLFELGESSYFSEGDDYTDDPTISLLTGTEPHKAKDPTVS

[8] = biological target: T2, Heat shock factor protein 1 (Mus musculus); test: Activation of HSF1 in MEF assessed as protection against cisplatin-induced PARP cleavage at 3 uM pretreated for 1 hr followed by cisplatin addition measured after 24 hrs by immunoblotting analysis; type: cell-based; summary of the method: as §1
[9] = biological target: T2, Heat shock factor protein 1 (Mus musculus); test: Activation of HSF1 in MEF assessed as protection against IR-induced PARP cleavage at 3 uM pretreated for 1 hr followed by 10 Gy irradiation measured after 48 hrs by immunoblotting analysis; type: cell-based; summary of the method: as §1
[10] = tested on: Mus musculus; test: Protection against IR-induced reduction of food and water intake in ICR mouse at 5 to 10 mg/kg, ip administered once before and three times after 7 Gy irradiation measured daily for 30 days; type: functional, organism-based
Summary of the method: (§2)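 Female ICR mice (5–6 weeks, 25–30 g) given 7 Gy whole-body IR; dosed ip at 5 or 10 mg/kg once before and three times after IR, DMSO stock diluted in modified PBS. Survival days and radiation sickness signs checked twice daily; 10 mice per group.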

[11] = tested on: Mus musculus; test: Protection against IR-induced irritability in ICR mouse at 5 to 10 mg/kg, ip administered once before and three times after 7 Gy irradiation measured daily for 30 days; type: functional, organism-based; summary of the method: as §2
[12] = tested on: Mus musculus; test: Protection against IR-induced bone marrow damage in ICR mouse at 10 mg/kg, ip administered once before and three times after 4.5 Gy irradiation measured after 9 days by hematoxylin and eosin staining based assay; type: functional, organism-based
Summary of the method: (§3)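 Female ICR mice (5–6 weeks) given 4.5 Gy whole-body IR, dosed ip at 10 mg/kg once before and three times after IR; 5 per group, sacrificed day 9. BM cellularity from H&E (hematopoietic cells per 200×200 μm area); peripheral WBC, lymphocytes, neutrophils; Ki67 IHC counted in five fields per femur; relative spleen weight vs control. Means ± SD, Student's t test.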

[13] = tested on: Mus musculus; test: Protection against IR-induced reduction in circulating lymphocytes in ICR mouse at 10 mg/kg, ip administered once before and three times after 4.5 Gy irradiation measured after 9 days; type: functional, organism-based; summary of the method: as §3
[14] = tested on: Mus musculus; test: Protection against IR-induced reduction in cellular proliferation in ICR mouse at 10 mg/kg, ip administered once before and three times after 4.5 Gy irradiation measured after 9 days by Ki67 staining-based immunohistochemical analysis; type: functional, organism-based; summary of the method: as §3
[15] = tested on: Mus musculus; test: Protection against IR-induced reduction of spleen weight in ICR mouse at 10 mg/kg, ip administered once before and three times after irradiation measured after 9 days; type: functional, organism-based; summary of the method: as §3

| Structure (SMILES) | Activity [1] | Activity [2] | Activity [3] | Activity [4] | Activity [5] | Activity [6] | Activity [7] | Activity [8] | Activity [9] | Activity [10] | Activity [11] | Activity [12] | Activity [13] | Activity [14] | Activity [15] |
| --- | --- | --- | --- | --- | --- | --- | --- | --- | --- | --- | --- | --- | --- | --- | --- |
| COc1cc(/C=C/C=O)ccc1O [CONIFERYL ALDEHYDE] | Active | Active | Active | inactive | inactive | inactive | Active | Active | Active | Active | Active | Active | Active | Active | Active |
| COc1cc(/C=C/CO)ccc1O [CONIFERYL ALCOHOL] | Active | Active | Active | inactive | inactive | inactive | Active | Active | Active | Active | Active | Active | Active | Active | Active |

Source: ChEMBL document CHEMBL4190282, “The Conjugated Double Bond of Coniferyl Aldehyde Is Essential for Heat Shock Factor 1 Mediated Cytotoprotection” (J Nat Prod, 2017)
